The text below walks through data of ChEMBL document CHEMBL1126857, “14 beta-[(p-nitrocinnamoyl)amino]morphinones, 14 beta-[(p-nitrocinnamoyl)amino]-7,8-dihydromorphinones, and their codeinone analogues: synthesis and receptor activity” (J Med Chem, 1993).

Sequence of Mu-type opioid receptor (P79350 whole entry): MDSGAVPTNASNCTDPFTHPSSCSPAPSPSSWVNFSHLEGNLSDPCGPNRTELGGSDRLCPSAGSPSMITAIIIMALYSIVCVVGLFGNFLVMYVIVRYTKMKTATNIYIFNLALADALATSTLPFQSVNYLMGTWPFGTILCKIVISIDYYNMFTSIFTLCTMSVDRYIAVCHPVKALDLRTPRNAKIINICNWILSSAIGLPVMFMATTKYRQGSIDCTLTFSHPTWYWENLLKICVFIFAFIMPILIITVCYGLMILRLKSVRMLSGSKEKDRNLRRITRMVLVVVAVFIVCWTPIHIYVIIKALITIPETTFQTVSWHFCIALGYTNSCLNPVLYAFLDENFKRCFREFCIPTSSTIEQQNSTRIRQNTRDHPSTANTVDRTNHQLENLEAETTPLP

Molecular target in one assay: not listed separately
Put plainly: Tested for its binding effect on [3H]- DAMGO in bovine striatal membrane at 20 nM. It is filed as functional, cell membranes, Bos taurus, Striatum. An outline of the steps:
(§1)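 Bovine striatal membranes (10 mg protein) pretreated 60 min at 25 °C with or without 20 nM ligand in 50 mM Tris-HCl pH 7.5, then washed by centrifugation five times. [3H]DAMGO saturation, 0.05–6.4 nM, 60 min at 25 °C, then filtration. Nonspecific binding with 10 μM naloxone; Bradford protein. Kd/Bmax by nonlinear regression; triplicate, three experiments.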
In turn, `C[C@@]12Oc3c(O)ccc4c3C13CCN(CC1CC1)C(C4)[C@]3(NC(=O)/C=C/c1ccc([N+](=O)[O-])cc1)CCC2=O` (some centres not stated) showed a Kd of 0.82 nM.

The next assay deals with Mu-type opioid receptor (Bos taurus, UniProt P79350). Put plainly: Binding affinity against mu opioid receptor from calf frontal cortex. The gist of the method:
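Calf frontal cortex membranes (10 mg wet weight), prewashed and preincubated 15 min at 37 °C, in 50 mM Tris-HCl pH 7.5 with 10 mM MgSO4 and 0.5 mM EDTA. Competition against 0.8 nM [3H]DAMGO at eight ligand concentrations, 30 min at 37 °C, in triplicate. Nonspecific binding with 1 μM naloxone. Filtration, then scintillation counting; IC50 taken.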
Compound `COc1ccc2c3c1O[C@@]1(C)C(=O)CC[C@@]4(NC(=O)/C=C/c5ccc([N+](=O)[O-])cc5)C(C2)N(C)CCC314` (some centres not stated) had a concentration for half-maximal inhibition (IC50) of 104 nM. Consider `C[C@@]12Oc3c(O)ccc4c3C13CCN(CC1CC1)C(C4)[C@]3(NC(=O)/C=C/c1ccc([N+](=O)[O-])cc1)C=CC2=O` (some centres not stated), for which the concentration for half-maximal inhibition (IC50) came to 1.88 nM. Compared with the last compound, the IC50 is about 55-fold lower.

Regarding `O=C(/C=C/c1ccc([N+](=O)[O-])cc1)N[C@@]12C=CC(=O)[C@@H]3Oc4c(O)ccc5c4C31CCN(CC1CC1)C2C5` (some centres not stated), the IC50 stood at 7.8 nM. This IC50 lies about 4.1-fold higher than the previous one. As to `C[C@@]12Oc3c(O)ccc4c3C13CCN(CC1CC1)C(C4)[C@]3(NC(=O)/C=C/c1ccc([N+](=O)[O-])cc1)CCC2=O` (some centres not stated), the half-inhibitory concentration (IC50) stood at 0.52 nM. `CN1CCC23c4c5ccc(O)c4O[C@H]2C(=O)C=C[C@@]3(NC(=O)/C=C/c2ccc([N+](=O)[O-])cc2)C1C5` (some centres not stated) yielded a half-inhibitory concentration (IC50) of 1.45 nM. Turning to `CN1CC[C@]23c4c5ccc(O)c4O[C@H]2C(=O)CC[C@@]3(NC(=O)/C=C/c2ccc([N+](=O)[O-])cc2)[C@H]1C5`, the IC50 came out at 0.28 nM. Consider `O=C(/C=C/c1ccc([N+](=O)[O-])cc1)N[C@@]12CCC(=O)[C@@H]3Oc4c(O)ccc5c4[C@@]31CCN(CC1CC1)[C@@H]2C5`, for which the concentration for half-maximal inhibition (IC50) turned out to be 0.87 nM. Against the preceding compound, the IC50 is about 3.1-fold higher.

In turn, `COc1ccc2c3c1O[C@H]1C(=O)CC[C@@]4(NC(=O)/C=C/c5ccc([N+](=O)[O-])cc5)C(C2)N(C)CCC314` (some centres not stated) displayed an IC50 of 0.44 nM. Against the preceding compound, the IC50 is about 2-fold lower. Take `COc1ccc2c3c1O[C@H]1C(=O)C=C[C@@]4(NC(=O)/C=C/c5ccc([N+](=O)[O-])cc5)C(C2)N(CC2CC2)CCC314` (some centres not stated): the 50% inhibitory concentration (IC50) was 1.45 nM. The same measure, in the same setting: the same measure for `COc1ccc2c3c1O[C@@]1(C)C(=O)CC[C@@]4(NC(=O)/C=C/c5ccc([N+](=O)[O-])cc5)C(C2)N(CC2CC2)CCC314` (some centres not stated): 32 nM; for `C[C@@]12Oc3c(O)ccc4c3C13CCN(CC1CC1)C(C4)[C@]3(NC(=O)CCc1ccc([N+](=O)[O-])cc1)CCC2=O` (some centres not stated): 24 nM. In turn, `COc1ccc2c3c1O[C@H]1C(=O)C=C[C@@]4(NC(=O)/C=C/c5ccc([N+](=O)[O-])cc5)C(C2)N(C)CCC314` (some centres not stated) yielded an IC50 of 1.01 nM. In turn, `COc1ccc2c3c1O[C@@]1(C)C(=O)C=C[C@@]4(NC(=O)/C=C/c5ccc([N+](=O)[O-])cc5)C(C2)N(CC2CC2)CCC314` (some centres not stated) came in with an IC50 of 36.8 nM. The same measure, in the same setting: the same measure for `COc1ccc2c3c1O[C@@]1(C)C(=O)C=C[C@@]4(NC(=O)/C=C/c5ccc([N+](=O)[O-])cc5)C(C2)N(C)CCC314` (some centres not stated): 36.2 nM. Turning to `CN1CCC23c4c5ccc(O)c4O[C@@]2(C)C(=O)C=C[C@@]3(NC(=O)/C=C/c2ccc([N+](=O)[O-])cc2)C1C5` (some centres not stated), the half-inhibitory concentration (IC50) worked out at 0.8 nM.

Tested on in a further assay: not listed separately
Put plainly: Bmax value expressed in (f mol bound)/mg of protein. An outline of the steps:
as §1
On to `C[C@@]12Oc3c(O)ccc4c3C13CCN(CC1CC1)C(C4)[C@]3(NC(=O)/C=C/c1ccc([N+](=O)[O-])cc1)CCC2=O` (some centres not stated), for which the Bmax (fM bound (mg of protein)-1) stood at 100.

Broadly, the Kd is the concentration at which binding is half-saturated. For orientation: IC50 means the concentration at which inhibition is half-maximal. A higher IC50 goes with a need for much substance.
